ChEMBL document CHEMBL1141859, “Synthesis and antimicrobial activity of 5-hydroxymethyl- 8-methyl-2-(N-arylimino)-pyrano[2,3-c]pyridine-3-(N-aryl)-carboxamides” (2005)
≈ marks a conversion by molar mass, not a printed value.

Legend:
Type in all cases: functional
Pseudomonas aeruginosa = test: Antibacterial activity against Pseudomonas aeruginosa
Summary of the method: (§1)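 Twofold serial broth dilution in tubes, triplicate. Ten tubes of seeded broth (2 mL each); compound added as a 1 mg/mL DMF solution to the first tube, then serially transferred. Bacteria inoculated at 2×10^5 cfu/mL and incubated at 37 °C for 18–24 h. MIC (µg/mL) read visually. DMF solvent, positive growth and standard drug controls run alongside.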

Escherichia coli = test: Antibacterial activity against Escherichia coli; summary of the method: as §1
Candida albicans = test: Antifungal activity against Candida albicans
Summary of the method: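 For Candida albicans: broth double-dilution in tubes, run in triplicate. Compound added as a 1 mg/mL DMF solution to the first of ten seeded-broth tubes (2 mL), then serially diluted by transfer. Fungal inoculum 5×10^5 cfu/mL; incubation at 30 °C for 48 h. MIC (µg/mL) by visual reading. Controls were DMF solvent, positive growth and standard drug.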

Staphylococcus aureus = test: Antibacterial activity against Staphylococcus aureus; summary of the method: as §1
Proteus vulgaris = test: Antibacterial activity against Proteus vulgaris; summary of the method: as §1

Structure (SMILES) | MIC (Pseudomonas aeruginosa) [µg/mL] | MIC (Escherichia coli) [µg/mL] | MIC (Candida albicans) [µg/mL] | MIC (Staphylococcus aureus) [µg/mL] | MIC (Proteus vulgaris) [µg/mL]
COc1ccc(NC(=O)c2cc3c(CO)cnc(C)c3o/c2=N\c2ccc(Cl)c(Cl)c2)c(OC)c1 | 50 (≈ 97.2 µM) | 50 (≈ 97.2 µM) | 50 (≈ 97.2 µM) | 50 (≈ 97.2 µM) | 50 (≈ 97.2 µM)
CCOc1ccc(/N=c2\oc3c(C)ncc(CO)c3cc2C(=O)Nc2cccc(C)c2)cc1 | 25 (≈ 56.4 µM) | 50 (≈ 113 µM) | 50 (≈ 113 µM) | 50 (≈ 113 µM) | 50 (≈ 113 µM)
COc1ccc(NC(=O)c2cc3c(CO)cnc(C)c3o/c2=N\c2ccc(OC)c(OC)c2)c(OC)c1 | 50 (≈ 98.9 µM) | 50 (≈ 98.9 µM) | 50 (≈ 98.9 µM) | 25 (≈ 49.5 µM) | 50 (≈ 98.9 µM)
Cc1ccc(NC(=O)c2cc3c(CO)cnc(C)c3o/c2=N\c2ccc(Br)cc2)cc1 | 50 (≈ 105 µM) | 50 (≈ 105 µM) | 25 (≈ 52.3 µM) | 25 (≈ 52.3 µM) | 50 (≈ 105 µM)
Cc1ccc(NC(=O)c2cc3c(CO)cnc(C)c3o/c2=N\c2cccc(Cl)c2)cc1 | 50 (≈ 115 µM) | 50 (≈ 115 µM) | 25 (≈ 57.6 µM) | 50 (≈ 115 µM) | 50 (≈ 115 µM)
COc1ccc(/N=c2\oc3c(C)ncc(CO)c3cc2C(=O)Nc2cccc(C)c2)cc1OC | 100 (≈ 218 µM) | 50 (≈ 109 µM) | 50 (≈ 109 µM) | 50 (≈ 109 µM) | 100 (≈ 218 µM)
Cc1ccc(/N=c2\oc3c(C)ncc(CO)c3cc2C(=O)Nc2cccc(C)c2)cc1 | 50 (≈ 121 µM) | 50 (≈ 121 µM) | 50 (≈ 121 µM) | 50 (≈ 121 µM) | 50 (≈ 121 µM)
COc1cccc(/N=c2\oc3c(C)ncc(CO)c3cc2C(=O)Nc2ccc(C)cc2)c1 | 50 (≈ 116 µM) | 25 (≈ 58.2 µM) | 50 (≈ 116 µM) | 50 (≈ 116 µM) | 100 (≈ 233 µM)
Cc1ccc(NC(=O)c2cc3c(CO)cnc(C)c3o/c2=N\c2ccccc2I)cc1 | 50 (≈ 95.2 µM) | 50 (≈ 95.2 µM) | 50 (≈ 95.2 µM) | 25 (≈ 47.6 µM) | 100 (≈ 190 µM)
Cc1cccc(NC(=O)c2cc3c(CO)cnc(C)c3o/c2=N\c2ccc(C)c(C)c2)c1 | 12.5 (≈ 29.2 µM) | 25 (≈ 58.5 µM) | 12.5 (≈ 29.2 µM) | 50 (≈ 117 µM) | 50 (≈ 117 µM)
CCOC(=O)c1ccc(/N=c2\oc3c(C)ncc(CO)c3cc2C(=O)Nc2ccccc2)cc1 | 50 (≈ 109 µM) | 50 (≈ 109 µM) | 50 (≈ 109 µM) | 50 (≈ 109 µM) | 50 (≈ 109 µM)
Cc1cccc(NC(=O)c2cc3c(CO)cnc(C)c3o/c2=N\c2cccc(Cl)c2)c1 | 50 (≈ 115 µM) | 50 (≈ 115 µM) | 50 (≈ 115 µM) | 100 (≈ 230 µM) | 100 (≈ 230 µM)
CCc1ccccc1/N=c1\oc2c(C)ncc(CO)c2cc1C(=O)Nc1ccc(C)cc1 | 50 (≈ 117 µM) | 50 (≈ 117 µM) | 50 (≈ 117 µM) | 50 (≈ 117 µM) | 50 (≈ 117 µM)
Cc1cccc(NC(=O)c2cc3c(CO)cnc(C)c3o/c2=N\c2ccccc2)c1 | 25 (≈ 62.6 µM) | 50 (≈ 125 µM) | 12.5 (≈ 31.3 µM) | 100 (≈ 250 µM) | 50 (≈ 125 µM)
Cc1ccc2nc(-c3ccc(/N=c4\oc5c(C)ncc(CO)c5cc4C(=O)Nc4ccccc4)cc3)sc2c1 | 100 (≈ 188 µM) | 25 (≈ 46.9 µM) | 50 (≈ 93.9 µM) | 100 (≈ 188 µM) | 50 (≈ 93.9 µM)
COc1ccccc1/N=c1\oc2c(C)ncc(CO)c2cc1C(=O)Nc1ccc(C)cc1 | 50 (≈ 116 µM) | 50 (≈ 116 µM) | 25 (≈ 58.2 µM) | 100 (≈ 233 µM) | 100 (≈ 233 µM)
Cc1ccc(/N=c2\oc3c(C)ncc(CO)c3cc2C(=O)Nc2ccccc2C)cc1C | 25 (≈ 58.5 µM) | 50 (≈ 117 µM) | 100 (≈ 234 µM) | 100 (≈ 234 µM) | 50 (≈ 117 µM)
Cc1ccc(NC(=O)c2cc3c(CO)cnc(C)c3o/c2=N\c2ccc(Oc3ccccc3)cc2)cc1 | 50 (≈ 102 µM) | 50 (≈ 102 µM) | 12.5 (≈ 25.4 µM) | 50 (≈ 102 µM) | 50 (≈ 102 µM)

Structure (SMILES) | MIC (Pseudomonas aeruginosa) [µg/mL] | MIC (Escherichia coli) [µg/mL] | MIC (Candida albicans) [µg/mL] | MIC (Staphylococcus aureus) [µg/mL] | MIC (Proteus vulgaris) [µg/mL]
Cc1ncc(CO)c2cc(C(=O)Nc3ccccc3)/c(=N/c3ccccc3)oc12 | 50 (≈ 130 µM) | 25 (≈ 64.9 µM) | 50 (≈ 130 µM) | 50 (≈ 130 µM) | 50 (≈ 130 µM)
COc1ccc(NC(=O)c2cc3c(CO)cnc(C)c3o/c2=N\c2ccc(Cl)c(Cl)c2)cc1 | 25 (≈ 51.6 µM) | 25 (≈ 51.6 µM) | 12.5 (≈ 25.8 µM) | 12.5 (≈ 25.8 µM) | 25 (≈ 51.6 µM)
COc1cc(NC(=O)c2cc3c(CO)cnc(C)c3o/c2=N\c2ccc(C(N)=O)cc2)cc(OC)c1 | 50 (≈ 102 µM) | 50 (≈ 102 µM) | 25 (≈ 51.2 µM) | 50 (≈ 102 µM) | 50 (≈ 102 µM)
Cc1ncc(CO)c2cc(C(=O)Nc3ccccc3)/c(=N/c3ccc(Oc4ccccc4)cc3)oc12 | 50 (≈ 105 µM) | 25 (≈ 52.4 µM) | 50 (≈ 105 µM) | 50 (≈ 105 µM) | 50 (≈ 105 µM)
Cc1ncc(CO)c2cc(C(=O)Nc3ccccc3F)/c(=N/c3ccc(C(F)(F)F)cc3)oc12 | 50 (≈ 106 µM) | 50 (≈ 106 µM) | 25 (≈ 53 µM) | 50 (≈ 106 µM) | 100 (≈ 212 µM)
CCc1ccc(NC(=O)c2cc3c(CO)cnc(C)c3o/c2=N\c2ccc3c(c2)OCO3)cc1 | 50 (≈ 109 µM) | 50 (≈ 109 µM) | 12.5 (≈ 27.3 µM) | 100 (≈ 219 µM) | 50 (≈ 109 µM)
Cc1ncc(CO)c2cc(C(=O)Nc3ccccc3)/c(=N/c3ccc4c(c3)OCO4)oc12 | 50 (≈ 116 µM) | 25 (≈ 58.2 µM) | 50 (≈ 116 µM) | 50 (≈ 116 µM) | 50 (≈ 116 µM)
Cc1cc(C)cc(/N=c2\oc3c(C)ncc(CO)c3cc2C(=O)Nc2ccccc2C)c1 | 50 (≈ 117 µM) | 100 (≈ 234 µM) | 100 (≈ 234 µM) | 100 (≈ 234 µM) | 100 (≈ 234 µM)
CCc1cccc(/N=c2\oc3c(C)ncc(CO)c3cc2C(=O)Nc2ccccc2)c1 | 100 (≈ 242 µM) | 100 (≈ 242 µM) | 100 (≈ 242 µM) | 100 (≈ 242 µM) | 100 (≈ 242 µM)
Cc1cccc(/N=c2\oc3c(C)ncc(CO)c3cc2C(=O)Nc2ccccc2C)c1 | 50 (≈ 121 µM) | 50 (≈ 121 µM) | 12.5 (≈ 30.2 µM) | 100 (≈ 242 µM) | 25 (≈ 60.5 µM)
CCc1ccc(/N=c2\oc3c(C)ncc(CO)c3cc2C(=O)Nc2ccccc2)cc1 | 50 (≈ 121 µM) | 50 (≈ 121 µM) | 50 (≈ 121 µM) | 50 (≈ 121 µM) | 50 (≈ 121 µM)
COc1cc(/N=c2\oc3c(C)ncc(CO)c3cc2C(=O)Nc2cccc(C)c2)cc(OC)c1 | 50 (≈ 109 µM) | 100 (≈ 218 µM) | 12.5 (≈ 27.2 µM) | 25 (≈ 54.4 µM) | 100 (≈ 218 µM)
COc1ccc(/N=c2\oc3c(C)ncc(CO)c3cc2C(=O)Nc2cccc(C)c2)c(OC)c1 | 25 (≈ 54.4 µM) | 50 (≈ 109 µM) | 50 (≈ 109 µM) | 50 (≈ 109 µM) | 50 (≈ 109 µM)
Cc1cccc(/N=c2\oc3c(C)ncc(CO)c3cc2C(=O)Nc2ccccc2)c1 | 100 (≈ 250 µM) | 100 (≈ 250 µM) | 100 (≈ 250 µM) | 100 (≈ 250 µM) | 100 (≈ 250 µM)
Cc1ccc(NC(=O)c2cc3c(CO)cnc(C)c3o/c2=N\c2ccc(Cl)c(Cl)c2)cc1 | 50 (≈ 107 µM) | 100 (≈ 214 µM) | 25 (≈ 53.4 µM) | 100 (≈ 214 µM) | 50 (≈ 107 µM)
COc1cc(/N=c2\oc3c(C)ncc(CO)c3cc2C(=O)Nc2ccccc2)cc(OC)c1 | 25 (≈ 56.1 µM) | 50 (≈ 112 µM) | 100 (≈ 224 µM) | 50 (≈ 112 µM) | 50 (≈ 112 µM)
O=C(O)c1cn(C2CC2)c2cc(N3CCNCC3)c(F)cc2c1=O [CIPROFLOXACIN] | – | 25 (≈ 75.4 µM) | – | – | 12.5 (≈ 37.7 µM)
OC(Cn1cncn1)(Cn1cncn1)c1ccc(F)cc1F [FLUCONAZOLE] | – | – | 50 (≈ 163 µM) | – | –
